Experiments:
[1] = target: STE20-like serine/threonine-protein kinase (Homo sapiens, UniProt Q9H2G2); experiment: Inhibition of recombinant full length GST-tagged human SLK expressed in baculovirus expression system by LanthaScreen assay
[2] = target: Ribosomal protein S6 kinase alpha-2 (Homo sapiens) (UniProt Q15349); experiment: Binding affinity to wild-type human partial length N-terminal RSK3 kinase domain 1 (M1 to Q385 residues) expressed in bacterial expression system assessed as residual binding level at 1 uM by Kinomescan method relative to control
[3] = target: Receptor-interacting serine/threonine-protein kinase 2 (Homo sapiens) (UniProt O43353); experiment: Binding affinity to wild-type human partial length RIPK2 (M1 to K310 residues) expressed in bacterial expression system assessed as residual binding level at 1 uM by Kinomescan method relative to control
Receptor-interacting serine/threonine-protein kinase 2 (Homo sapiens), sequence (O43353 whole entry, the tested form may be a part): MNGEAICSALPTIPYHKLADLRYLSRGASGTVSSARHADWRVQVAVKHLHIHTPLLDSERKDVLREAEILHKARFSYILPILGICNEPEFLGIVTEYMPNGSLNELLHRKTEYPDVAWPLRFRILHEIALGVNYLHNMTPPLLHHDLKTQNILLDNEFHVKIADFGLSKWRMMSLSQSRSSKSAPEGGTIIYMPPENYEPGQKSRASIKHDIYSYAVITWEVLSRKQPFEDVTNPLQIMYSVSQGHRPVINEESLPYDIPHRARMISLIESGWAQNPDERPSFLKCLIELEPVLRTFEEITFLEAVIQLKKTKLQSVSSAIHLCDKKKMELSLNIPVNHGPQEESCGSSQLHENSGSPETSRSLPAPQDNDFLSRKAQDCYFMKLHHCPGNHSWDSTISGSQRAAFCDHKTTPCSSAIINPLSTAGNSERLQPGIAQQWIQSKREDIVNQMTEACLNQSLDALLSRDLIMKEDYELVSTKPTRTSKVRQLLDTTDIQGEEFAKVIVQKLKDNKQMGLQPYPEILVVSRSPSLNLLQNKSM

[4] = system: Mast/stem cell growth factor receptor Kit (Homo sapiens), P10721 [L576P]; experiment: Binding affinity to human partial length KIT L576P mutant (Y545 to D952 residues) expressed in bacterial expression system assessed as residual binding level at 1 uM by Kinomescan method relative to control
How it was run: (§1)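 Kinome-wide selectivity panel run by the KINOMEscan method, with the test compound at a single concentration of 1 μM. Wild-type and mutant kinases were profiled in the same screen.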

[5] = target: Mitogen-activated protein kinase kinase kinase kinase 3 (Homo sapiens) (UniProt Q8IVH8); experiment: Binding affinity to wild-type human partial length MAP4K3 (M1 to D301 residues) expressed in bacterial expression system assessed as residual binding level at 1 uM by Kinomescan method relative to control
[6] = target: Insulin receptor (Homo sapiens, UniProt P06213); experiment: Inhibition of recombinant His-tagged human InsR (1011 to 1382 residues) expressed in baculovirus expression system by Z-LYTE assay
[7] = target: Tyrosine-protein kinase JAK1 (Homo sapiens) (UniProt P23458); experiment: Binding affinity to wild-type human partial length JAK1 JH2 pseudokinase domain (R537 to D855 residues) expressed in mammalian expression system assessed as residual binding level at 1 uM by Kinomescan method relative to control
[8] = system: Tyrosine-protein kinase ABL1 (Homo sapiens), P00519 [E255K]; experiment: Binding affinity to human phosphorylated ABL1 E255K mutant (S229 to K512 residues) expressed in mammalian expression system assessed as residual binding level at 1 uM by Kinomescan method relative to control; how it was run: as §1
[9] = system: Tyrosine-protein kinase ABL1 (Homo sapiens), P00519 [F317L]; experiment: Binding affinity to human non-phosphorylated ABL1 F317L mutant (S229 to K512 residues) expressed in mammalian expression system assessed as residual binding level at 1 uM by Kinomescan method relative to control; how it was run: as §1
Tyrosine-protein kinase ABL1 (Homo sapiens), P00519 [F317L], sequence (P00519 whole entry F317L, the tested form may be a part): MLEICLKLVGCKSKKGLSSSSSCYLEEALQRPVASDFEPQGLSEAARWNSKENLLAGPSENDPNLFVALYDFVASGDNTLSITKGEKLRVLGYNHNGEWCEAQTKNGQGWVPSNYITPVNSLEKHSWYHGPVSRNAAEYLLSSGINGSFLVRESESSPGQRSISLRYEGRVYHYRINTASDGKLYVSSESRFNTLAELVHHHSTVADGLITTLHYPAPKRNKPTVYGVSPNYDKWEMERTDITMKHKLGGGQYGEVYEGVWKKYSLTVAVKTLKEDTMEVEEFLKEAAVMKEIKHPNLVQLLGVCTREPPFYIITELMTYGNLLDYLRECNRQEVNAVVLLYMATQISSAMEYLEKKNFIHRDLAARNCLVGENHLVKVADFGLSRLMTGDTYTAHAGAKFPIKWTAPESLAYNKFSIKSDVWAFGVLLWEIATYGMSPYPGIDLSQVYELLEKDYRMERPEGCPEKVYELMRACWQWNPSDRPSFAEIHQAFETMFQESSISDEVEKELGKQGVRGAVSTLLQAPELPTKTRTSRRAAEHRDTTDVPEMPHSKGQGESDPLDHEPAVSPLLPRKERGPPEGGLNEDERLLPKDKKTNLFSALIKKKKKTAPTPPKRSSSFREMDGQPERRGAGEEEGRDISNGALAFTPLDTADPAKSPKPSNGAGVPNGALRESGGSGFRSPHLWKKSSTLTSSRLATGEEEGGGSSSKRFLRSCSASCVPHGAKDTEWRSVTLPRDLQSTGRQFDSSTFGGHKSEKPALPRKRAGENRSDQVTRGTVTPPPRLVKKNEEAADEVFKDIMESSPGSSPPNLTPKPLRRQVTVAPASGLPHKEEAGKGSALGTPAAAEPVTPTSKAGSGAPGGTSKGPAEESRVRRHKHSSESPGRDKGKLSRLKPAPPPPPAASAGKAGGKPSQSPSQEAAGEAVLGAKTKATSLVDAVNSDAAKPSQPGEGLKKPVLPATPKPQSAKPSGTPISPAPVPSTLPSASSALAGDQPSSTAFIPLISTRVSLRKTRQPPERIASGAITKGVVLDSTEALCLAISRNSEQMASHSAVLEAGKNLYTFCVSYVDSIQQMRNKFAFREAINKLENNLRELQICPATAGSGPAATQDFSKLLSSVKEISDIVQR

[10] = target: Phosphatidylinositol 4-phosphate 3-kinase C2 domain-containing subunit beta (Homo sapiens) (UniProt O00750); experiment: Binding affinity to wild-type human partial length PIK3C2B (M1 to L1634 residues) expressed in mammalian expression system assessed as residual binding level at 1 uM by Kinomescan method relative to control
[11] = target: Macrophage-stimulating protein receptor (Homo sapiens) (UniProt Q04912); experiment: Binding affinity to wild-type human partial length MST1R (I1057 to L1363 residues) expressed in bacterial expression system assessed as residual binding level at 1 uM by Kinomescan method relative to control
[12] = target: LIM domain kinase 2 (Homo sapiens) (UniProt P53671); experiment: Binding affinity to wild-type human full length LIMK2 (M1 to P638 residues) expressed in bacterial expression system assessed as residual binding level at 1 uM by Kinomescan method relative to control
How it was run: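 Single-point kinome-wide KINOMEscan binding panel, test compound at 1 μM, run by the provider's standard protocol.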

[13] = target: Cyclin-dependent kinase 9 (Homo sapiens) (UniProt P50750); experiment: Binding affinity to wild-type human full length CDK9 (M1 to F372 residues) expressed in bacterial expression system assessed as residual binding level at 1 uM by Kinomescan method relative to control
Cyclin-dependent kinase 9 (Homo sapiens), sequence (P50750 whole entry, the tested form may be a part): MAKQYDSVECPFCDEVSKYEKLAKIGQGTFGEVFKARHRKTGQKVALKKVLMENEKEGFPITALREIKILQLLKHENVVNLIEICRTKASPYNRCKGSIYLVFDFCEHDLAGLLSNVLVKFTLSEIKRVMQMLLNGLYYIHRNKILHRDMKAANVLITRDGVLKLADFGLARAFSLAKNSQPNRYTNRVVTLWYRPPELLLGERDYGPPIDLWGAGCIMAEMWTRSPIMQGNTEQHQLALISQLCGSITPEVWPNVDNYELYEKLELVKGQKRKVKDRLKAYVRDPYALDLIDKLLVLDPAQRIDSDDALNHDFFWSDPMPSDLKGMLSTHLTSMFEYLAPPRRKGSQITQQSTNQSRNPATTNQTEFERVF

[14] = target: Discoidin domain-containing receptor 2 (Homo sapiens) (UniProt Q16832); experiment: Binding affinity to wild-type human partial length DDR2 (V555 to E855 residues) expressed in mammalian expression system assessed as residual binding level at 1 uM by Kinomescan method relative to control
[15] = target: Tyrosine-protein kinase ABL2 (Homo sapiens) (UniProt P42684); experiment: Binding affinity to wild-type human ABL2 (A248 to G542 residues) expressed in bacterial expression system assessed as residual binding level at 1 uM by Kinomescan method relative to control; how it was run: as §1
Tyrosine-protein kinase ABL2 (Homo sapiens), sequence (P42684 whole entry, the tested form may be a part): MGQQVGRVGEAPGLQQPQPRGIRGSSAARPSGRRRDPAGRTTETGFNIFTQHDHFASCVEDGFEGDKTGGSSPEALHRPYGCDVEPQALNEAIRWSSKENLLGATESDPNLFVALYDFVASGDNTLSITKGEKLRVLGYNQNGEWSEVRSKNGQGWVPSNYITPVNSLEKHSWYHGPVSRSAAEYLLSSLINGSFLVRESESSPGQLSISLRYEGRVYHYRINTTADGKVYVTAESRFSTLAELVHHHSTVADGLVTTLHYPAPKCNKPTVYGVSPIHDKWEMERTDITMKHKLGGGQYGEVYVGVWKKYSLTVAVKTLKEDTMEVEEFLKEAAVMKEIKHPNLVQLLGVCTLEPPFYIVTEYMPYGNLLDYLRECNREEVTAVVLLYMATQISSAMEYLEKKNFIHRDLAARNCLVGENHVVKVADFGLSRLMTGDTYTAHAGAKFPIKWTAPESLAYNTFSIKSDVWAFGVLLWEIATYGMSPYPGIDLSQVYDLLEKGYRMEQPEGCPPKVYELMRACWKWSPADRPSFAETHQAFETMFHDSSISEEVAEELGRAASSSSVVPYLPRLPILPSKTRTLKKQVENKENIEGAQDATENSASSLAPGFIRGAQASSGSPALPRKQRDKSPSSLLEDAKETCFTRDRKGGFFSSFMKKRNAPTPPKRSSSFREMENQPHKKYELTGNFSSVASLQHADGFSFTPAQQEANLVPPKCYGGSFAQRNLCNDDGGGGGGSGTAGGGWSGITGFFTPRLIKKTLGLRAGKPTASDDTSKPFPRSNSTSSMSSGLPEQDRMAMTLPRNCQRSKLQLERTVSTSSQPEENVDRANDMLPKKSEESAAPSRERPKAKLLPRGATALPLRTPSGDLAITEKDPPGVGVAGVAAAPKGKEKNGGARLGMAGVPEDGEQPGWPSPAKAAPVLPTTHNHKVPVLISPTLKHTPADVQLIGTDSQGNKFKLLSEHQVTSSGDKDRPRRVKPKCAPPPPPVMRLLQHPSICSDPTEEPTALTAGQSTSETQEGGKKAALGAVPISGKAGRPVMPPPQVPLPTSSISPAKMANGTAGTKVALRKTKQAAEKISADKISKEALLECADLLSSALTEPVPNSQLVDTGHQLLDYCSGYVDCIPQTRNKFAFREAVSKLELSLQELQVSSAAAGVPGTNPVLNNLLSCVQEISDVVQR

[16] = target: Ribosomal protein S6 kinase alpha-5 (Homo sapiens) (UniProt O75582); experiment: Binding affinity to wild-type human partial length C-terminal RPS6KA5 kinase domain 2 (V390 to T718 residues) expressed in bacterial expression system assessed as residual binding level at 1 uM by Kinomescan method relative to control
[17] = target: Vascular endothelial growth factor receptor 3 (Homo sapiens) (UniProt P35916); experiment: Binding affinity to wild-type human partial length FLT4 (E821 to E1196 residues) expressed in bacterial expression system assessed as residual binding level at 1 uM by Kinomescan method relative to control
Vascular endothelial growth factor receptor 3 (Homo sapiens), sequence (P35916 whole entry, the tested form may be a part): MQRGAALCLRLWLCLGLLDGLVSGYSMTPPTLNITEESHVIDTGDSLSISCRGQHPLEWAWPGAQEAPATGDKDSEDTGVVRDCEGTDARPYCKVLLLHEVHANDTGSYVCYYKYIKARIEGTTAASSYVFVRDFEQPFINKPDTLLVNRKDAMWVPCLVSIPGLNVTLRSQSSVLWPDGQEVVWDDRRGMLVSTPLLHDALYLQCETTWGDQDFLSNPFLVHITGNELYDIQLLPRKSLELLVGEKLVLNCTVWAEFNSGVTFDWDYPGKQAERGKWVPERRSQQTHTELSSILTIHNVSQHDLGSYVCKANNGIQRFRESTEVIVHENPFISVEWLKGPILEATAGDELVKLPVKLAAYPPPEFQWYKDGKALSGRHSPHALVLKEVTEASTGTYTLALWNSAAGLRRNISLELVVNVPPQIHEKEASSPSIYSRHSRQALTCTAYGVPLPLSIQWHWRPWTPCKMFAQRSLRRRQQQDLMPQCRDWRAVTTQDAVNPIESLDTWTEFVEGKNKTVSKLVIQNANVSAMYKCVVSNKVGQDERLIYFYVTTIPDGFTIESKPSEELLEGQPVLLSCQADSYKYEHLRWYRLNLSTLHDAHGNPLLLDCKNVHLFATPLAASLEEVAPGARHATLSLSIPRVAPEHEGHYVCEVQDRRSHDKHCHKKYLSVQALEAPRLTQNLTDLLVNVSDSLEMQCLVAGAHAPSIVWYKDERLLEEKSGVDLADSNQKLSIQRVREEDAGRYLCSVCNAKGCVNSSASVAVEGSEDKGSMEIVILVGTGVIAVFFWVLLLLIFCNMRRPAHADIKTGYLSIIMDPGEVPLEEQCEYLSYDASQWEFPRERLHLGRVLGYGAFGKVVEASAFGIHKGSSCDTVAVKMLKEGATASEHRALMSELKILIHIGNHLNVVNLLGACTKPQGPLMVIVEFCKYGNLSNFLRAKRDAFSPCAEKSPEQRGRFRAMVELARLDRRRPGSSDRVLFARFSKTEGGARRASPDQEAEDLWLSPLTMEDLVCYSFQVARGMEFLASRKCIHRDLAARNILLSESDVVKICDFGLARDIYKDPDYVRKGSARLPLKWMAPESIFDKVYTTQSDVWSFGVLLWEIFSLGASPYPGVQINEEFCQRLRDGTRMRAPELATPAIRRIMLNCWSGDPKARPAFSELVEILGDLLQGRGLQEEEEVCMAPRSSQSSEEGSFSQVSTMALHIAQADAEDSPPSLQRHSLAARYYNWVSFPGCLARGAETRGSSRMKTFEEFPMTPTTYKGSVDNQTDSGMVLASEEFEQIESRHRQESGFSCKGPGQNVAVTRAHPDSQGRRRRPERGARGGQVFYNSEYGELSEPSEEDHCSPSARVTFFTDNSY

[18] = system: ALK tyrosine kinase receptor (Homo sapiens), Q9UM73 [C1156Y]; experiment: Binding affinity to wild-type human partial length ALK C1156Y mutant (I1088 to E1409 residues) expressed in mammalian expression system assessed as residual binding level at 1 uM by Kinomescan method relative to control
[19] = Drug uptake in mouse lung at 10 mg/kg, po after 2 hrs; format: ADME, organism-based; conditions: read-out: Drug uptake
[20] = system: Phosphatidylinositol 4,5-bisphosphate 3-kinase catalytic subunit alpha isoform (Homo sapiens), P42336 [E542K]; experiment: Binding affinity to human partial length PIK3CA E542K mutant (R108 to N1068 residues) expressed in mammalian expression system assessed as residual binding level at 1 uM by Kinomescan method relative to control
[21] = Metabolic stability in human liver microsomes assessed as parent compound remaining at 1 uM after 30 mins in presence of NADPH by LC/MS/MS analysis; format: ADME, Microsome; conditions: read-out: Stability
How it was run: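 Compound at 1 μM final with 0.5 mg/mL microsomal protein in 100 mM phosphate buffer pH 7.4 at 37 °C, started by adding an NADPH-regenerating system. Reactions were quenched with cold acetonitrile at 0 and 30 min and spun down. Supernatant was analysed by LC-MS/MS. The 0-min sample, quenched before NADPH addition, was set as 100%, and percent parent remaining came from peak areas.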

[22] = target: Testis-specific serine/threonine-protein kinase 1 (Homo sapiens) (UniProt Q9BXA7); experiment: Binding affinity to wild-type human full length TSSK1B (M1 to Q367 residues) expressed in bacterial expression system assessed as residual binding level at 1 uM by Kinomescan method relative to control
Testis-specific serine/threonine-protein kinase 1 (Homo sapiens), sequence (Q9BXA7 whole entry, the tested form may be a part): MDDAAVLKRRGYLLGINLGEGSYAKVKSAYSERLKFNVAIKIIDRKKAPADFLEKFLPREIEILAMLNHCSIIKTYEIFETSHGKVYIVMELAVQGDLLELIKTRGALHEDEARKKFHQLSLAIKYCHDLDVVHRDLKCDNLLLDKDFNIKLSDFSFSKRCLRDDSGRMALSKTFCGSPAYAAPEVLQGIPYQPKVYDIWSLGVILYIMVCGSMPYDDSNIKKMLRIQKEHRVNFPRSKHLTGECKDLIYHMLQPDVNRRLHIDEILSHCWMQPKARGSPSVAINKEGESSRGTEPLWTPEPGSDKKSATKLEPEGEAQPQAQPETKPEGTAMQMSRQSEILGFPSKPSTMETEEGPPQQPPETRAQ

[23] = target: Serine/threonine-protein kinase ULK3 (Homo sapiens) (UniProt Q6PHR2); experiment: Binding affinity to wild-type human partial length ULK3 (M1 to Q290 residues) expressed in mammalian expression system assessed as residual binding level at 1 uM by Kinomescan method relative to control

With `C=CC(=O)Nc1cc(Nc2ncc(Cl)c(Nc3ccccc3S(=O)(=O)C(C)C)n2)c(OC)cc1N(C)CCN(C)C` the IC50 [1] was 58 nM, the Activity [2] was 5.6% and the Activity [3] was 81%. It also gave an Activity [4] of 9.1%, an Activity [5] of 3.3% and an IC50 [6] of 8 nM. For the same compound, the Activity [7] was 63%, the Activity [8] was 12% and the Activity [9] was 0.8%. The Activity [10] was 69%, the Activity [11] was 100% and the Activity [12] was 73%. For the same compound, the Activity [13] was 80%, the Activity [14] was 77% and the Activity [15] was 50%. The Activity [16] was 64%, the Activity [17] was 36% and the Activity [18] was 0.2%. The concentration at 2 h [19] was 4.64 µM, the Activity [20] was 72% and the remaining at 0.5 h, 1 µM [21] was 16%. For the same compound, the Activity [22] was 12% and the Activity [23] was 7.7%.

From ChEMBL document CHEMBL4382192, “Discovery of a potent dual ALK and EGFR T790M inhibitor” (Eur J Med Chem, 2017)
